Results of several laboratories.
Lines come from different studies, so protocols differ.
Target: Serine/threonine-protein kinase pim-2 (PIM2, Homo sapiens, UniProt Q9P1W9)

CO[C@@H](C)c1c(Nc2ccc([C@@H](N(C)C(=O)C3CCS(=O)(=O)CC3)C(F)(F)F)cc2)cnc2cc(Cl)nn12  remaining binding (cell-free assay; competition with immobilised ligand; 1 µM): 95%
COc1ncc2cc3ccccc3nc2c1C#N  remaining binding (cell-free assay; competition with immobilised ligand; 5 µM): 88%
O=C(c1ccc(Nc2ncc(Cl)c(-c3ccc(Cl)s3)n2)cc1)N1CCC(N2CCCC2)CC1  remaining binding (binding; competition with immobilised ligand; 1 µM): 100%
C[C@H]1CCN(c2nccc(-c3cnn4ncccc34)n2)C1  remaining binding (binding; 1 µM): 81%
CC(C)(C)c1ccc(-c2nc(CBr)nn2-c2cccc(O)c2)cc1  remaining binding (cell-free assay; competition with immobilised ligand; 10 µM): 81%
CN(C)c1ncnc(-c2ccc3nc(Nc4cc(CN5CCN(C(=O)CC(F)(F)F)CC5)ccn4)[nH]c3c2)c1Cl  remaining binding (cell-free assay; competition with immobilised ligand; 1 µM): 100%
C[C@@H]1CN(c2ccc3ncc(-c4ccc5[nH]nc(C6CC6)c5c4)n3n2)C[C@H](C)O1  remaining binding (binding; competition with immobilised ligand; 50 nM): 92%
O=C(N[C@H]1CCCCC/C=C\C2C[C@@]2(C(=O)O)NC(=O)[C@@H]2C[C@@H](Oc3ccncc3)CN2C1=O)OC1CCCC1 (stereo partly drawn)  remaining binding (binding; competition with immobilised ligand; 1 µM): 100%
c1cnn2ncc(-c3ccnc(N4CCC45COC5)n3)c2c1  remaining binding (binding; 1 µM): 64%
FC(F)(F)Oc1cccc(-c2cnc3ccc(-c4ccncc4)nn23)c1  remaining binding (cell-free assay; competition with immobilised ligand; 5 µM): 45%
O=C(NCC1CCOCC1)c1n[nH]cc1NC(=O)c1c(F)cccc1F  remaining binding (binding; competition with immobilised ligand; 1 µM): 91%
O=C(NCCCN1CCOCC1)c1ccc(Nc2nccc(-c3cc4ccccc4s3)n2)cc1  remaining binding (binding; competition with immobilised ligand; 1 µM): 100%
Cc1c(NC(=O)c2cc(C(N)=O)nc3cc(F)ccc23)c(C(F)(F)F)nn1Cc1ccc(C(C)(C)C)cc1  remaining binding (cell-free assay; competition with immobilised ligand; 1 µM): 100%
COc1ccnn2ncc(-c3ccnc(N(C)C)n3)c12  remaining binding (binding; 1 µM): 100%
CNC(=O)[C@@H]1CC[C@@H](n2c(-c3ccc4cnccc4c3)nc3ccc(C(=O)NCc4cccc(C(N)=O)c4)cc32)C1  remaining binding (binding; competition with immobilised ligand; 1 µM): 93%
N[C@@H]1CCN(c2nccc(-c3cnn4ncccc34)n2)C1  remaining binding (binding; 1 µM): 100%
CCC(=O)N[C@@H]1CC[C@H](C(=O)N(C)c2ccc(-c3nc4ccccc4o3)cc2)C1  remaining binding (cell-free assay; competition with immobilised ligand; 1 µM): 100%
Cc1cnn2ncc(-c3ccnc(N(C)C)n3)c2c1  remaining binding (binding; 1 µM): 84%
O=C(c1ccc(Nc2ncc(Cl)c(-c3cc4ccccc4s3)n2)cc1)N1CCC(N2CCCC2)CC1  remaining binding (binding; competition with immobilised ligand; 1 µM): 100%
O=C(Nc1cccnn1)N1CCC(=Cc2cccc(Oc3ccc(C(F)(F)F)cn3)c2)CC1  remaining binding (cell-free assay; competition with immobilised ligand; 1 µM): 97%
N#Cc1ccccc1CSc1nnc2c(n1)[nH]c1ccccc12  remaining binding (binding; competition with immobilised ligand; 10 µM): 75%
CN(c1nccc(-c2cnn3ncccc23)n1)C1CC1  remaining binding (binding; 1 µM): 100%
CSc1cccnc1N1CCN(Cc2nc3ccccc3[nH]2)CC1  remaining binding (cell-free assay; competition with immobilised ligand; 1 µM): 96%
c1cncc(-c2cccc(Nc3nccc(NC4CCCCC4)n3)c2)c1  remaining binding (binding; competition with immobilised ligand; 10 µM): 45%
